This is a sample that favours compounds with a hit; in the whole collection about 3.6% have one here.
Yeast lifespan up – extends the lifespan of yeast. S. cerevisiae growth with nicotinamide, OD615; deaD strain in restrictive glucose medium. AID 775. 130,000 tested, 0.68% active. inhibition of the nicotinamide effect, % at 10 µM;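 active means inhibition above a set limit, placed 3 SD over the median of all compounds, cut at about 26% in these data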;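 further: 0% = nicotinamide-treated wells and 100% = cells grown without nicotinamide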
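assay system = DeaD-strain S. cerevisiae | buffer or medium = restrictive glucose medium | reagent = 1.5 mM nicotinamide | compound = 10 µM single point, 0.25% DMSO | incubation = 48 h compound exposure at 30 °C, humidified | signal = OD615 measurement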
RAM network inh – yeast RAM network inhibition; S. cerevisiae dse1pr::URA3 reporter, 5-FOA growth OD615, 2 d; analog-sensitive cbk1-as2 kinase mutant strain; inhibition, % at 50 µM; 190,000 tested, 1.8% active; AID 868;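 active means inhibition above a set limit, 3 SD over mean compound inhibition, cut at about 8.4% in these data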;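 further: 0% = DMSO-only wells with no growth and 100% = 10 µM 1-NA-PP1 full growth; inhibition rescues growth on 5-FOA so higher OD means more RAM inhibition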
Measles CPE – protection of cells from measles virus; Measles virus-infected cells, CPE protection, absorbance; protection (pct of control), % at 4 µM; 140,000 tested, 1.5% active; in the data active means protection mostly above about 24%, no sharp cut-off; inactive means mostly below about 26%
Phagocyt inh – inhibitors of macrophage phagocytosis. inhibition, % at 5 µM. 110,000 tested, 0.07% active. J774A.1 macrophage IgG-bead phagocytosis, imaging. AID 1029;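 active means inhibition above the mean of the plate negative controls plus 5 SD, cut at about 13% in these data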;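 further: phagocytic index as fraction of beads internalized from green versus red external bead signal; plate controls were DMSO negative control for no effect and cytochalasin-D positive control for full effect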
Yeast growth inh – chemicals that inhibit yeast BB579 growth in restrictive medium (lifespan-shortening candidates); S. cerevisiae BB579 growth, OD615, 48 h; inhibition, % at 10 µM; 140,000 tested, 0.51% active;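 active means inhibition above a set limit, 3 SD over the mean compound inhibition, cut at about 44% in these data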
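controls = amphotericin B 10 µg/mL, positive | assay system = DeaD yeast strain BB579 | schedule = 48 h compound exposure at 30 °C after 4 h preincubation | detection = OD615 turbidity measurement | medium = restrictive CSMM-D medium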
An asterisk follows results filed as active; / = not tested or not shown.

SMILES	Yeast lifespan up	RAM network inh	Measles CPE	Phagocyt inh	Yeast growth inh
Cc1[nH]n(-c2ccccc2)c(=O)c1N=Nc1ccc2c(c1)OCO2	/	2.9	/	/	/
COc1ccc(S(=O)(=O)Nc2ccc(S(=O)(=O)Nc3ccc(F)cc3)cc2)cc1C	/	9.6*	3.0	/	-8.3
Cc1ccc(N(CC(=O)Nc2ccc3c(c2)OCCO3)S(C)(=O)=O)cc1	/	0.1	/	/	/
CC(C)CNC(=O)c1ccccc1NC(=O)/C=C/c1cccc([N+](=O)[O-])c1	-6.3	1.0	4.9	/	-7.9
C/C(N)=C(/C#N)C(=O)COC(=O)c1oc2ccccc2c1COC(C)C	/	3.4	/	/	/
COc1cccc(C(CC(=O)Nc2cccc3ccccc23)NC(=O)c2ccccc2)c1 (stereo not given)	-0.7	10.1*	8.9	/	-11.9
COC(=O)c1ccc(Oc2ccc(C(C)(C)C)cc2)c([N+](=O)[O-])c1	-5.7	8.4*	24.9	/	-18.1
Cc1cccc(NC2=C/C(=N/S(=O)(=O)c3cccs3)c3ccccc3C2=O)c1	8.0	5.6	3.8	-1.8	-46.1
CC1(C)CC(=O)C(C(=O)c2ccccc2)C(=O)C1	/	0.1	/	/	/
Cc1csc(NC(=O)C2CCN(S(=O)(=O)c3cccs3)CC2)n1	/	0.7	/	/	/
Cn1c(-c2cccc3ccccc23)n[nH]c1=S	-0.9	0.5	5.3	-0.7	-48.3
COc1cc(OC)nc(-n2ncc(Br)c(Br)c2=O)n1	38.3*	2.3	1.6	-0.2	-24.6
Cc1ccc(NC(=O)c2nc[nH]c2C(=O)Nc2ccc(C)cc2)cc1	13.4	2.3	59.0*	-2.3	-14.3
Cn1c(N)c(C(=O)COC(=O)c2cccc(S(=O)(=O)N3CCCCC3)c2)c(=O)n(C)c1=O	-0.3	-0.2	7.7	-7.3	-6.6
COc1ccccc1N1C(=O)C2C(c3ccccc3F)NN(C(=O)c3ccc(C)cc3)C2C1=O (stereo not given)	1.7	2.3	50.6*	/	10.4
CCCCNC(=O)CSc1nc2ccsc2c(=O)n1C1CCN(C(=O)OCC)CC1	-3.0	0.3	7.3	0.3	-27.3
Cc1ccc(C(C(=O)NC2CCCCC2)N(CC2CCCO2)C(=O)CNC(=O)c2cccs2)cc1 (stereo not given)	-14.7	8.9*	15.8	/	-19.6
c1csc(CNCc2ccncc2)c1	/	0.4	/	/	/
CN(C)CC(C(=O)c1ccccc1)c1ccccc1 (stereo not given)	100.7*	1.0	23.7	/	-37.9
COc1cc(NC(=O)CN2CCC(Cc3ccccc3)CC2)c(C)cc1[N+](=O)[O-]	3.4	1.8	69.5*	-7.0	-10.3
COc1ccc(/C(C)=N/OC/C(O)=C(\C#N)c2nc3ccccc3[nH]2)cc1	-3.0	1.9	1.0	-1.9	-20.4
CCc1ccc(S(=O)(=O)c2ccc(-n3nc(C)cc3N)cc2)cc1	/	2.4	/	/	/
Cc1[nH]nc(SCC(=O)N2CCC(C)CC2)c1[N+](=O)[O-]	-15.0	1.2	25.1	-0.5	-55.5
CCCCCCn1c(CN2CCN(Cc3ccccc3)CC2)nc2c1c(=O)n(C)c(=O)n2C	27.4*	1.2	9.9	-1.0	-37.0
COc1ccc(OCc2nc3c4c(ncn3n2)-c2ccccc2CC42CCCC2)cc1	0.1	4.6	24.4	-10.0	-45.4
SMILES	Yeast lifespan up	RAM network inh	Measles CPE	Phagocyt inh	Yeast growth inh
O=C1Nc2ccccc2N(O)N1c1ccc(S(=O)(=O)N2CCCCCC2)cc1	-2.9	0.5	7.0	-6.4	-22.5
Cc1cccc(Oc2nc(CN3CCOCC3)nc3sc4c(c23)CCCC4)c1	32.9*	0.4	8.1	0.1	-27.8
Cc1ccc(-n2c(SCc3ccc(C#N)cc3)nnc2-c2ccccn2)cc1	2.8	1.6	16.8	-3.8	-43.5
NS(=O)(=O)c1ccc(CCN=Cc2ccccc2O)cc1	-2.1	0.0	3.5	-4.2	-7.0
O=C(O)CCCCCN1C(=O)/C(=C/c2ccncc2)SC1=S	40.0*	-1.2	20.0	/	-29.1
COC(=O)CSc1nnnn1-c1cccc2ccccc12	-25.9	0.4	4.9	-0.6	-12.6
COc1ccc(-n2c(C)cc(/C=C3\SC(=S)NC3=O)c2C)cc1	/	4.9	/	/	/
O=C(C1CCCN(S(=O)(=O)c2ccc(F)cc2)C1)N(Cc1cccs1)C1CC1 (stereo not given)	-9.9	-0.1	49.0*	-1.2	-35.5
CCOc1ccccc1NC(C)C(=O)Nc1cc(C(F)(F)F)ccc1N1CCOCC1 (stereo not given)	-6.5	5.2	20.4	-12.2	-38.8
Cc1cccc(N=N/C(=C\O)C(=O)c2cccs2)c1	/	1.1	/	/	/
O=C(NCCC1=CCCCC1)C1CCN(C(=O)c2ccc(Br)cc2)CC1	7.1	0.0	30.3*	-12.7	-32.1
Cc1ccccc1OCc1csc(N)n1	/	0.6	/	/	/
O=C(c1ccc(Cl)cc1)N1CCC(O)(CSc2ccc(Cl)cc2Cl)CC1	-1.6	3.0	1.4	0.0	-19.5
CN1C(=O)NC(c2ccc(O)cc2)C(C(=O)c2cccs2)C1(O)C(F)(F)F (stereo not given)	33.6*	0.7	9.3	/	-15.2
Cn1c(SCC(=O)Nc2ccccc2)nc(O)cc1=O	-4.7	1.2	4.8	/	61.6*
CCOC(=O)c1c(-c2ccco2)csc1NC(=O)CSc1nnc(N)s1	-13.6	10.2*	0.2	/	-28.9
COc1ccc(C(C)=O)cc1COC(=O)c1cnc(Cl)c(Cl)c1	/	9.9*	/	/	/
Cc1cc(/C=C2/C(=O)NN(c3ccccc3)C2=O)c(C)n1-c1ccc(O)cc1	7.6	9.9*	20.2	-6.2	-2.6
COc1ccc(C(=O)/C(C#N)=N/Nc2ccc([N+](=O)[O-])cc2)cc1	/	1.7	/	/	/
CN1CCN(C(=O)CNc2ccc(C(F)(F)F)cc2[N+](=O)[O-])CC1	/	1.0	/	/	/
COc1ccc(-c2nc(C(N)=O)c3[nH]c(=O)n(-c4cccc(Cl)c4)c3n2)cc1OC	-4.3	2.8	9.3	/	-23.3
CCC(=O)n1nc(NCc2ccccc2OC)nc1NCc1ccccc1OC	-4.2	9.2*	12.2	-0.3	-77.8
COc1ccc(-c2ccnc(SCC(=O)c3ccc(Cl)cc3)n2)cc1	-3.1	8.9*	18.1	-8.0	-35.0
CS(=O)(=O)c1nc(-c2ccc(F)cc2)cc(C(F)(F)F)n1	/	-0.2	/	/	/
Nc1[nH]n2c(=O)cc(-c3ccccc3)nc2c1N=Nc1ccc2c(c1)OCO2	/	10.4*	/	/	/
SMILES	Yeast lifespan up	RAM network inh	Measles CPE	Phagocyt inh	Yeast growth inh
CCCOP(=O)(OCCC)C(Nc1cccc(C(F)(F)F)c1)c1ccc(C)cc1 (stereo not given)	-3.3	10.3*	5.4	1.7	-45.1
NC(=O)c1cnccn1	1.6	-0.3	14.8	/	-6.8
COc1ccccc1NC(=S)N(Cc1ccco1)Cc1cc2cc(C)c(C)cc2[nH]c1=O	6.0	9.5*	3.6	24.2	-36.0
CSCCC(NC(=O)c1ccc(Cl)cc1)C(=O)OCC(=O)Nc1cc(Cl)ccc1C#N (stereo not given)	-3.5	8.7*	8.4	1.2	1.9
c1ccc(-c2cc(N3CCOCC3)nc3ccccc23)cc1	94.2*	0.1	3.9	-0.5	-54.9
O=C(COc1ccccc1)N(CCc1ccccc1)c1nc(-c2ccc(F)cc2)cs1	-4.4	7.7	/	0.5	-48.3
Cc1cc(C)c(NC(=O)CN2CCC(NC(=O)NC3CCCCC3)CC2)c(C)c1	/	0.6	/	/	/
